Data published in ChEMBL document CHEMBL3351385, “Synthesis and preliminary mechanistic evaluation of 5-(p-tolyl)-1-(quinolin-2-yl)pyrazole-3-carboxylic acid amides with potent antiproliferative activity on human cancer cell lines” (Eur J Med Chem, 2014).
Active and inactive are the calls of the source. The calls are words filed in the database; no cut-off is given here.

How the values were obtained:
Huh-7 = assay: Induction of cell death in human HuH7 cells assessed as nuclear condensation at cytotoxic IC50 level after 72 hrs by Hoechst 33258 staining based […]; format: functional
How it was run: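 Cells were washed in cold PBS, fixed 10 min in cold methanol and stained with Hoechst 33258 at 3 µg/mL for 5 min in the dark. Nuclear condensation and fragmentation were examined by fluorescence microscopy at 40×.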

[1] = Induction of cell cycle arrest in human Mahlavu cells assessed as accumulation at G0/G1 phase at cytotoxic IC50 level after 48 hrs by propidium iodide staining based FACS method; format: functional
[2] = Induction of cell cycle arrest in human Mahlavu cells assessed as accumulation at S phase at cytotoxic IC50 level after 48 hrs by propidium iodide staining based FACS method; format: functional
[3] = Induction of cell cycle arrest in human HuH7 cells assessed as accumulation at G0/G1 phase at cytotoxic IC50 level after 48 hrs by propidium iodide staining based FACS method; format: functional, Huh-7
How it was run: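 Huh7 cells were seeded at 150,000–300,000 per 100-mm dish and left 24 h. […] Cells were stained with a propidium iodide-containing cell cycle reagent, and subG1, G0/G1, S and G2/M fractions were scored by flow cytometry.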

[4] = biological target: Mitogen-activated protein kinase 1 (Homo sapiens) (UniProt P28482); assay: Inhibition of ERK2 (unknown origin) assessed as remaining enzyme activity at 10 uM by radioactive [33P]-ATP filter binding assay
How it was run: (§1)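 A single 10 µM concentration was tested across a 140-kinase panel. Activity was measured by a radioactive 33P-ATP filter-binding assay run at the International Center for Kinase Profiling, University of Dundee.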

[5] = biological target: Mitogen-activated protein kinase 14 (Homo sapiens) (UniProt Q16539); assay: Inhibition of p38alpha (unknown origin) assessed as remaining enzyme activity at 10 uM by radioactive [33P]-ATP filter binding assay
[6] = biological target: Mitogen-activated protein kinase 11 (Homo sapiens) (UniProt Q15759); assay: Inhibition of p38beta (unknown origin) assessed as remaining enzyme activity at 10 uM by radioactive [33P]-ATP filter binding assay
[7] = biological target: Mitogen-activated protein kinase 12 (Homo sapiens) (UniProt P53778); assay: Inhibition of p38gamma (unknown origin) assessed as remaining enzyme activity at 10 uM by radioactive [33P]-ATP filter binding assay
How it was run: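 Single-concentration screen against a 140-kinase panel. Done by the International Center for Kinase Profiling, University of Dundee, with a radioactive 33P-ATP filter-binding read-out.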

[8] = biological target: Ribosomal protein S6 kinase alpha-5 (Homo sapiens) (UniProt O75582); assay: Inhibition of MSK1 (unknown origin) assessed as remaining enzyme activity at 10 uM by radioactive [33P]-ATP filter binding assay
[9] = biological target: MAP kinase-interacting serine/threonine-protein kinase 1 (Homo sapiens) (UniProt Q9BUB5); assay: Inhibition of MNK1 (unknown origin) assessed as remaining enzyme activity at 10 uM by radioactive [33P]-ATP filter binding assay
[10] = biological target: MAP kinase-interacting serine/threonine-protein kinase 2 (Homo sapiens) (UniProt Q9HBH9); assay: Inhibition of MNK2 (unknown origin) assessed as remaining enzyme activity at 10 uM by radioactive [33P]-ATP filter binding assay
[11] = biological target: MAP kinase-activated protein kinase 5 (Homo sapiens) (UniProt Q8IW41); assay: Inhibition of PRAK (unknown origin) assessed as remaining enzyme activity at 10 uM by radioactive [33P]-ATP filter binding assay
[12] = biological target: Serine/threonine-protein kinase Chk2 (Homo sapiens) (UniProt O96017); assay: Inhibition of CHK2 (unknown origin) assessed as remaining enzyme activity at 10 uM by radioactive [33P]-ATP filter binding assay; how it was run: as §1
[13] = biological target: CDK2/Cyclin A2 (Homo sapiens) (UniProt P24941+P20248); assay: Inhibition of CDK2/Cyclin A (unknown origin) assessed as remaining enzyme activity at 10 uM by radioactive [33P]-ATP filter binding assay; format: protein-complex assay; how it was run: as §1
[14] = biological target: Serine/threonine-protein kinase tousled-like 1 (Homo sapiens) (UniProt Q9UKI8); assay: Inhibition of TLK1 (unknown origin) assessed as remaining enzyme activity at 10 uM by radioactive [33P]-ATP filter binding assay
[15] = biological target: Tyrosine-protein kinase SYK (Homo sapiens) (UniProt P43405); assay: Inhibition of SYK (unknown origin) assessed as remaining enzyme activity at 10 uM by radioactive [33P]-ATP filter binding assay
[16] = biological target: Ephrin type-B receptor 1 (Homo sapiens) (UniProt P54762); assay: Inhibition of EPHB1 (unknown origin) assessed as remaining enzyme activity at 10 uM by radioactive [33P]-ATP filter binding assay; how it was run: as §1
[17] = biological target: Receptor tyrosine-protein kinase erbB-4 (Homo sapiens) (UniProt Q15303); assay: Inhibition of HER4 (unknown origin) assessed as remaining enzyme activity at 10 uM by radioactive [33P]-ATP filter binding assay
[18] = biological target: High affinity nerve growth factor receptor (Homo sapiens) (UniProt P04629); assay: Inhibition of TrkA (unknown origin) assessed as remaining enzyme activity at 10 uM by radioactive [33P]-ATP filter binding assay
[19] = biological target: Vascular endothelial growth factor receptor (Homo sapiens) (UniProt P17948+P35916+P35968); assay: Inhibition of VEGFR (unknown origin) assessed as remaining enzyme activity at 10 uM by radioactive [33P]-ATP filter binding assay; format: protein assay
[20] = biological target: NUAK family SNF1-like kinase 1 (Homo sapiens) (UniProt O60285); assay: Inhibition of NUAK1 (unknown origin) assessed as remaining enzyme activity at 10 uM by radioactive [33P]-ATP filter binding assay
[21] = biological target: Casein kinase I isoform gamma-2 (Homo sapiens) (UniProt P78368); assay: Inhibition of CK1gamma2 (unknown origin) assessed as remaining enzyme activity at 10 uM by radioactive [33P]-ATP filter binding assay; how it was run: as §1
[22] = biological target: Serine/threonine-protein kinase pim-3 (Homo sapiens) (UniProt Q86V86); assay: Inhibition of PIM3 (unknown origin) assessed as remaining enzyme activity at 10 uM by radioactive [33P]-ATP filter binding assay
[23] = biological target: Eukaryotic translation initiation factor 2-alpha kinase 3 (Homo sapiens) (UniProt Q9NZJ5); assay: Inhibition of EIF2AK3 (unknown origin) assessed as remaining enzyme activity at 10 uM by radioactive [33P]-ATP filter binding assay; how it was run: as §1
[24] = biological target: Serine/threonine-protein kinase PAK 5 (Homo sapiens) (UniProt Q9P286); assay: Inhibition of PAK5 (unknown origin) assessed as remaining enzyme activity at 10 uM by radioactive [33P]-ATP filter binding assay
[25] = biological target: Interleukin-1 receptor-associated kinase 1 (Homo sapiens) (UniProt P51617); assay: Inhibition of IRAK1 (unknown origin) assessed as remaining enzyme activity at 10 uM by radioactive [33P]-ATP filter binding assay
[26] = biological target: TGF-beta receptor type-1 (Homo sapiens) (UniProt P36897); assay: Inhibition of TGFBR1 (unknown origin) assessed as remaining enzyme activity at 10 uM by radioactive [33P]-ATP filter binding assay
Sequence of TGF-beta receptor type-1 (Homo sapiens) (P36897 whole entry): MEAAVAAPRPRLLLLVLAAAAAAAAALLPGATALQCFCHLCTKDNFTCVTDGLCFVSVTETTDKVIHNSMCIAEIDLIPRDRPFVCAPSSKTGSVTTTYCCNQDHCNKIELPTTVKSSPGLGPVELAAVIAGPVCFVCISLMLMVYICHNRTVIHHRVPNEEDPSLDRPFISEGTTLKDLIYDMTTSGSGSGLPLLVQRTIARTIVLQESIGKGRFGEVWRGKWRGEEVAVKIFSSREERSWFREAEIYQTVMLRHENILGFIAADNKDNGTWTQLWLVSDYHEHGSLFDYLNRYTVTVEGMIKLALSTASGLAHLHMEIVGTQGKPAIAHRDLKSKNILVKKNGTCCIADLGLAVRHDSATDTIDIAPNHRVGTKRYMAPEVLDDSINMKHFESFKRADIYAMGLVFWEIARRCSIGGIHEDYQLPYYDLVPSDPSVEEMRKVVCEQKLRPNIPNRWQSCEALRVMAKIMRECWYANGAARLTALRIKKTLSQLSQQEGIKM

Sequence of Eukaryotic translation initiation factor 2-alpha kinase 3 (Homo sapiens) (Q9NZJ5 whole entry): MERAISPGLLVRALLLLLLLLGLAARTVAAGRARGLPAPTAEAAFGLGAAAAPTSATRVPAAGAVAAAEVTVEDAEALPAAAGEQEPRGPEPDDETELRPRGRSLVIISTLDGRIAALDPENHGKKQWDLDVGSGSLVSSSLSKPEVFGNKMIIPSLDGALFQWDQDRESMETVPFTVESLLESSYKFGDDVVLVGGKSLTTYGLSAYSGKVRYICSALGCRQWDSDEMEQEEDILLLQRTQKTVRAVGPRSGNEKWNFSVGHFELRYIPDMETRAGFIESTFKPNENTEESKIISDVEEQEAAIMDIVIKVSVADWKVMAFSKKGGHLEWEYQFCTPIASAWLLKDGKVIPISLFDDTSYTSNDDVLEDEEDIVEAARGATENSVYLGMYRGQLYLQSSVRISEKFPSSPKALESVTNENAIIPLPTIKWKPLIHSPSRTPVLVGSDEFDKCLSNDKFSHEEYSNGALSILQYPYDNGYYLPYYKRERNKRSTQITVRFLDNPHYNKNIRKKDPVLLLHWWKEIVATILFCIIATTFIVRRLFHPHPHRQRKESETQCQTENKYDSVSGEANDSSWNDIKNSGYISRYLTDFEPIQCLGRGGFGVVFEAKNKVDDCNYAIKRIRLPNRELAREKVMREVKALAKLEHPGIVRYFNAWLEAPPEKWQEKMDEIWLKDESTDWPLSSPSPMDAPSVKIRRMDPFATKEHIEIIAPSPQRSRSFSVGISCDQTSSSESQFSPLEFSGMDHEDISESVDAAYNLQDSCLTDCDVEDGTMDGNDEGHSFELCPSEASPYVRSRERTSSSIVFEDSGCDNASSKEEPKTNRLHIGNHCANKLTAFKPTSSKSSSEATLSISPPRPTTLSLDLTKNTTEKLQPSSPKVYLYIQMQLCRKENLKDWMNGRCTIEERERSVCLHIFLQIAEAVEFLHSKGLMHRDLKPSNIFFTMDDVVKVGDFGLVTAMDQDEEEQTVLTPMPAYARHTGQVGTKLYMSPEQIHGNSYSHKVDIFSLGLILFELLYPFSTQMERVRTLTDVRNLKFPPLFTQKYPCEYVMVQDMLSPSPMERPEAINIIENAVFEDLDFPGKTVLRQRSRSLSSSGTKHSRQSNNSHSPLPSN
Sequence of MAP kinase-interacting serine/threonine-protein kinase 1 (Homo sapiens) (Q9BUB5 whole entry, looked up): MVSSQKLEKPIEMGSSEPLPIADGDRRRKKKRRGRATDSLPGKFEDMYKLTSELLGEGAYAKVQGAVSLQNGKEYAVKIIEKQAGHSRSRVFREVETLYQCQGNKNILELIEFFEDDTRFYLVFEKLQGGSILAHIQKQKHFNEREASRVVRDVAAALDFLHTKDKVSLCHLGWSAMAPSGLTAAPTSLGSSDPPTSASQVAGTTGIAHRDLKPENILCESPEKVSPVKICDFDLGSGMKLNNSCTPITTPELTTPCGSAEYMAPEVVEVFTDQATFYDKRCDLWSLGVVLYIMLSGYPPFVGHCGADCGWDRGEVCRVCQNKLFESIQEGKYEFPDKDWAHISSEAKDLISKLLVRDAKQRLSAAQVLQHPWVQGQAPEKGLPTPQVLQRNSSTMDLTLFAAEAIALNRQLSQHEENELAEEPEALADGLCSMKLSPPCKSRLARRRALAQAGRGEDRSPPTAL
Sequence of Mitogen-activated protein kinase 14 (Homo sapiens) (Q16539 whole entry): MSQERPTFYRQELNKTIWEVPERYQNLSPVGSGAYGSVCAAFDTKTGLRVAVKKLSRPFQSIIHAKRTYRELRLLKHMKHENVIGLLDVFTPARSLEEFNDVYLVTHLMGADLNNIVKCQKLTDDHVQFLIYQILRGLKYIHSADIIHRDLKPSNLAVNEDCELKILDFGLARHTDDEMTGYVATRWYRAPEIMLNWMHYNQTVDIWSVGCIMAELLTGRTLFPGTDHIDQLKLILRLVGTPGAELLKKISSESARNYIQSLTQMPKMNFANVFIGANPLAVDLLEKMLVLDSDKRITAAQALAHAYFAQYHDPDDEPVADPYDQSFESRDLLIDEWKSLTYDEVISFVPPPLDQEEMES
Sequence of Mitogen-activated protein kinase 12 (Homo sapiens) (P53778 whole entry): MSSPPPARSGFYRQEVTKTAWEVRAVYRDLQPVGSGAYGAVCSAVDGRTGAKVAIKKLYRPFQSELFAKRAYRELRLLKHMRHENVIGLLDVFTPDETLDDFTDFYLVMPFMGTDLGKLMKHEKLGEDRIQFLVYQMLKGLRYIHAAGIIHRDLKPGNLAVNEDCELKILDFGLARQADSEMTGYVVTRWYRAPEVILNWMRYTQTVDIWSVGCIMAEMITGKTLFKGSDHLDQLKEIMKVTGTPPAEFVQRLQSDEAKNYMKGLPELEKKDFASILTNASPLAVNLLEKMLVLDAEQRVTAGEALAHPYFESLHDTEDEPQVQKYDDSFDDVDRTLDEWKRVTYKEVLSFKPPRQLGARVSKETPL
Sequence of Mitogen-activated protein kinase 11 (Homo sapiens) (Q15759 whole entry): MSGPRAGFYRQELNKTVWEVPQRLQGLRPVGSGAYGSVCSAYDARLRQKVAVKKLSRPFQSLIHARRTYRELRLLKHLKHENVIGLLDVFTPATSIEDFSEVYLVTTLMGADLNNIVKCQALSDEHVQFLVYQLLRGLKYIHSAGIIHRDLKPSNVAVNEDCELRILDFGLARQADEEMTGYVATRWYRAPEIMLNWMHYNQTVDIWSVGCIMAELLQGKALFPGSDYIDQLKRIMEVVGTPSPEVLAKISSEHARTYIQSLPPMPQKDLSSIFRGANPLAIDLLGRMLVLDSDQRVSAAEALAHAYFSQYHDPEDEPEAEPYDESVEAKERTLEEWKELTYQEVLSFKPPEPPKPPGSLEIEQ
Sequence of Casein kinase I isoform gamma-2 (Homo sapiens) (P78368 whole entry, looked up, canonical isoform): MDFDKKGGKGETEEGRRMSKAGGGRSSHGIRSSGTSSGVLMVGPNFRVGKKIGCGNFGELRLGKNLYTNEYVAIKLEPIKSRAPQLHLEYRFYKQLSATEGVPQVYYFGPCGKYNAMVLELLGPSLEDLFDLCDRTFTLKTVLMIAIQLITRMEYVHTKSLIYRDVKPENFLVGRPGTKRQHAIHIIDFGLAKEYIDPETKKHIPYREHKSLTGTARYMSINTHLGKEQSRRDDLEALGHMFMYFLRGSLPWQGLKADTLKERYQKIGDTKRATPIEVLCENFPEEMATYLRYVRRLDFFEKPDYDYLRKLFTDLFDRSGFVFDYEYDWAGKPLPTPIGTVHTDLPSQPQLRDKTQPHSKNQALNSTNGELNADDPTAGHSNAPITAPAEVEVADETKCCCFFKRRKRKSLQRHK
Sequence of Mitogen-activated protein kinase 1 (Homo sapiens) (P28482 whole entry): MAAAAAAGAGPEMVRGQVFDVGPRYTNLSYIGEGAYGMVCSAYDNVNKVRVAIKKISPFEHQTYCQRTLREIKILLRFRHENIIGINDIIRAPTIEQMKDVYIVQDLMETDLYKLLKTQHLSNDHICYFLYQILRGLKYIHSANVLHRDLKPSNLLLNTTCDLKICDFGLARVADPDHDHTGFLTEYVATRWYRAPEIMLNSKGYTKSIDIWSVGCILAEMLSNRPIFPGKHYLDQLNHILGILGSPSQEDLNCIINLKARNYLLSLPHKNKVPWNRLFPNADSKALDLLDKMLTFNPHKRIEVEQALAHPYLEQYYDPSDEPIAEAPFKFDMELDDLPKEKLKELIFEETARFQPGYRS
Sequence of Serine/threonine-protein kinase Chk2 (Homo sapiens) (O96017 whole entry): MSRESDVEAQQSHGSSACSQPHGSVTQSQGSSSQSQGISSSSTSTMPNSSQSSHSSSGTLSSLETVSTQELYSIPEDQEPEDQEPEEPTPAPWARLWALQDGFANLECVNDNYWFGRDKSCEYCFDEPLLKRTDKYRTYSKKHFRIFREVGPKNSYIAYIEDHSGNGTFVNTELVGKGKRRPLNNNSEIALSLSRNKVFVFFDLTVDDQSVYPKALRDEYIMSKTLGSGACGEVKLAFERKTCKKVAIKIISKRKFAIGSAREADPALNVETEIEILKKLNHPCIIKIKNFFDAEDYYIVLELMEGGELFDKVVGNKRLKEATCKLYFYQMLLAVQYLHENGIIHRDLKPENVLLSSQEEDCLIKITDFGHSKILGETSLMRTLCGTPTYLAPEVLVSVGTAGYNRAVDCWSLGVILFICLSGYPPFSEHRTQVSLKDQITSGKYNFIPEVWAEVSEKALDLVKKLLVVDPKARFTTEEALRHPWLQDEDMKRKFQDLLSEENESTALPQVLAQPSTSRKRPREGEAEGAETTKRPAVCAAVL

Cc1ccc(-c2cc(C(=O)Nc3ccnc(Cl)c3)nn2-c2ccc3ccccc3n2)cc1
Activity (Huh-7): Active
Activity [1]: 58.7%
Activity [2]: 11.1%
Activity [3]: 40.1%
Activity [4]: 115%
Activity [5]: 95%
Activity [6]: 107%
Activity [7]: 107%
Activity [8]: 89%
Activity [9]: 104%
Activity [10]: 109%
Activity [11]: 88%
Activity [12]: 94%
Activity [13]: 102%
Activity [14]: 114%
Activity [15]: 97%
Activity [16]: 128%
Activity [17]: 128%
Activity [18]: 96%
Activity [19]: 92%
Activity [20]: 100%
Activity [21]: 99%
Activity [22]: 113%
Activity [23]: 96%
Activity [24]: 97%
Activity [25]: 109%
Activity [26]: 108%
